One compound from ChEMBL document CHEMBL4354843, “Structure-Based Design of a Potent and Selective Covalent Inhibitor for SRC Kinase That Targets a P-Loop Cysteine” (J Med Chem, 2020) can be followed below.

The target in test [1] is Serine/threonine-protein kinase PRP4 homolog (Homo sapiens) (UniProt Q13523). Briefly: Binding affinity to wild-type human partial length PRP4 (D657 to I1007 residues) expressed in bacterial expression system assessed as residual binding level at 1 uM by Kinomescan method relative to control. In a few lines:
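Active-site-directed competition binding panel of 468 kinases (KinomeScan), compound at 1 μM. The read-out is kinase remaining bound, given as a percentage of the DMSO control. […]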

Test [2] has as its system Tyrosine-protein kinase ABL1 (Homo sapiens), P00519 [E255K]. Briefly: Binding affinity to human phosphorylated ABL1 E255K mutant (S229 to K512 residues) expressed in mammalian expression system assessed as residual binding level at 1 uM by Kinomescan method relative to control. A digest of the protocol:
(§1)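 KinomeScan active site-directed competition binding panel (468 kinases), compound tested at 1 μM. Result expressed as remaining kinase signal versus DMSO control (percent of control).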

Test [3] has as its target Myosin light chain kinase 2, skeletal/cardiac muscle (Homo sapiens) (UniProt Q9H1R3). Briefly: Binding affinity to wild-type human partial length MYLK2 (D258 to K570 residues) expressed in bacterial expression system assessed as residual binding level at 1 uM by Kinomescan method relative to control.
Test [4] deals with cAMP-dependent protein kinase catalytic subunit beta (Homo sapiens) (UniProt P22694). Briefly: Binding affinity to wild-type human full length PKAC-beta (M1 to F351 residues) expressed in bacterial expression system assessed as residual binding level at 1 uM by Kinomescan method relative to control. A digest of the protocol: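 Active-site-directed competition binding panel (KinomeScan) covering 468 kinases. Test agent was screened at 1 μM. The read-out is the remaining kinase signal expressed relative to a DMSO control. Scores above 35%, taken as weak binding, were not reported.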

Test [5] concerns Receptor-type tyrosine-protein kinase FLT3 (Homo sapiens), P36888 [UNDEFINED MUTATION]. Briefly: Binding affinity to human partial length FLT3 ITD mutant expressed in bacterial expression system assessed as residual binding level at 1 uM by Kinomescan method relative to control. In a few lines: as §1
The target in test [6] is Serine/threonine-protein kinase Nek3 (Homo sapiens) (UniProt P51956). Briefly: Binding affinity to wild-type human full length NEK3 (M1 to R506 residues) expressed in mammalian expression system assessed as residual binding level at 1 uM by Kinomescan method relative to control. A digest of the protocol: (§2)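 KinomeScan, an active site-directed competition binding panel of 468 kinases. The test compound was at 1 μM. The readout is remaining kinase binding as a percentage of the DMSO control. Scores above 35% were treated as weak binding and not listed.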

The target of test [7] is Mitogen-activated protein kinase kinase kinase 12 (DLK) (Homo sapiens) (UniProt Q12852). Briefly: Binding affinity to wild-type human full length DLK (M1 to P859 residues) expressed in mammalian expression system assessed as residual binding level at 1 uM by Kinomescan method relative to control.
Test [8] deals with Mitogen-activated protein kinase kinase kinase 3 (Homo sapiens) (UniProt Q99759). The test can be described thus: Binding affinity to wild-type human partial length MAP3K3 (E320 to Y626 residues) expressed in mammalian expression system assessed as residual binding level at 1 uM by Kinomescan method relative to control.
Test [9] addresses STE20/SPS1-related proline-alanine-rich protein kinase (Homo sapiens) (UniProt Q9UEW8). The test can be described thus: Binding affinity to wild-type human partial length STK39 (P43 to I357 residues) expressed in mammalian expression system assessed as residual binding level at 1 uM by Kinomescan method relative to control.
Test [10] has as its target Calcium-dependent protein kinase 1 (Plasmodium falciparum) (UniProt P62344). The test can be described thus: Binding affinity to wild-type Plasmodium falciparum full length CDPK1 (M1 to S524 residues) expressed in mammalian expression system assessed as residual binding level at 1 uM by Kinomescan method relative to control. A digest of the protocol:
as §2

The target in test [11] is Receptor-type tyrosine-protein kinase FLT3 (Homo sapiens) (UniProt P36888). Briefly: Binding affinity to wild-type human partial length autoinhibited FLT3 (H564 to Y969 residues) expressed in mammalian expression system assessed as residual binding level at 1 uM by Kinomescan method relative to control.
Test [12] deals with Ribosomal protein S6 kinase alpha-2 (Homo sapiens) (UniProt Q15349). The test can be described thus: Binding affinity to wild-type human partial length N- terminal RSK3 kinase domain 1 (M1 to Q385 residues) expressed in bacterial expression system assessed as residual binding level at 1 uM by Kinomescan method relative to control.
Test [13] deals with Phosphatidylinositol 4,5-bisphosphate 3-kinase catalytic subunit alpha isoform (Homo sapiens), P42336 [M1043I]. The test can be described thus: Binding affinity to human partial length PIK3CA M1043I mutant (R108 to N1068 residues) expressed in mammalian expression system assessed as residual binding level at 1 uM by Kinomescan method relative to control. In a few lines:
as §1

In test [14] the test system is Phosphatidylinositol 4,5-bisphosphate 3-kinase catalytic subunit alpha isoform (Homo sapiens), P42336 [E542K]. Briefly: Binding affinity to human partial length PIK3CA E542K mutant (R108 to N1068 residues) expressed in mammalian expression system assessed as residual binding level at 1 uM by Kinomescan method relative to control. A digest of the protocol: as §1
Test [15] has as its target Fibroblast growth factor receptor 1 (Homo sapiens, UniProt P11362). The test can be described thus: Inhibition of recombinant human His-tagged FGFR1 (308 to 731 residues) expressed in baculovirus expression system using tyrosine-4 peptide as substrate incubated for 1 hr by Z'-LYTE assay.
The target of test [16] is Hepatocyte growth factor receptor (Homo sapiens) (UniProt P08581). The test can be described thus: Binding affinity to wild-type human partial length MET (D1010 to S1367 residues) expressed in bacterial expression system assessed as residual binding level at 1 uM by Kinomescan method relative to control.
The target in test [17] is Cyclin-dependent kinase 16 (Homo sapiens) (UniProt Q00536). The test can be described thus: Binding affinity to wild-type human partial length PCTK1 (G160 to A474 residues) expressed in mammalian expression system assessed as residual binding level at 1 uM by Kinomescan method relative to control.
Test [18] has as its system Hepatocyte growth factor receptor (Homo sapiens), P08581 [M1250T]. Briefly: Binding affinity to human partial length MET M1250T mutant (D1010 to S1367 residues) expressed in bacterial expression system assessed as residual binding level at 1 uM by Kinomescan method relative to control. In a few lines:
as §1

Test [19] deals with ALK tyrosine kinase receptor (Homo sapiens) (UniProt Q9UM73). Briefly: Binding affinity to wild-type human partial length ALK (I1088 to E1409 residues) expressed in mammalian expression system assessed as residual binding level at 1 uM by Kinomescan method relative to control.
In test [20] the target is Ribosomal protein S6 kinase alpha-1 (Homo sapiens) (UniProt Q15418). Briefly: Binding affinity to wild-type human partial length N-terminal RSK1 Kinase domain 1 (M1 to E388 residues) expressed in bacterial expression system assessed as residual binding level at 1 uM by Kinomescan method relative to control.
In test [21] the target is Calcium/calmodulin-dependent protein kinase type 1D (Homo sapiens) (UniProt Q8IU85). The test can be described thus: Binding affinity to wild-type human partial length CAMK1D (M1 to K299 residues) expressed in bacterial expression system assessed as residual binding level at 1 uM by Kinomescan method relative to control.

Fibroblast growth factor receptor 1, sequence (P11362 whole entry, the tested form may be a part): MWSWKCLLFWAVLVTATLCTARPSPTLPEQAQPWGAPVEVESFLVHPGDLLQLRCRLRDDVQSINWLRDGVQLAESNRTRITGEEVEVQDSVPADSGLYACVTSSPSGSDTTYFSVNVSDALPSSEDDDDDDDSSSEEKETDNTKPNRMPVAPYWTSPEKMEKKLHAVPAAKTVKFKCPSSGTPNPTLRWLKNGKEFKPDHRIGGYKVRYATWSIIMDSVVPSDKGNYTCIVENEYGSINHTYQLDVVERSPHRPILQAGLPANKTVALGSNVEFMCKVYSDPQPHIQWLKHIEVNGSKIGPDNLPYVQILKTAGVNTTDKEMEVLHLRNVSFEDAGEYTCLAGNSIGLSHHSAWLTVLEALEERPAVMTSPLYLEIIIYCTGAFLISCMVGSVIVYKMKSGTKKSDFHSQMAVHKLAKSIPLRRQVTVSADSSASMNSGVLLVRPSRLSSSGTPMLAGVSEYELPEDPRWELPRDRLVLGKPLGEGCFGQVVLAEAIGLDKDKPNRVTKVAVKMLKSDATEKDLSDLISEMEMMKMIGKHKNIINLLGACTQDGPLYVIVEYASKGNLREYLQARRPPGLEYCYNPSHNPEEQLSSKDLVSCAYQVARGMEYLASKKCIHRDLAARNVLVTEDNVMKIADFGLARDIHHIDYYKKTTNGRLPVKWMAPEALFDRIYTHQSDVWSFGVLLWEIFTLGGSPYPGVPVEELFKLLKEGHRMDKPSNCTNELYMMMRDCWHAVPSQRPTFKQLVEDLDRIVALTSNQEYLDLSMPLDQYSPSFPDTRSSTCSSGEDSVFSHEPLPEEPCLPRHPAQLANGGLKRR
ALK tyrosine kinase receptor (Homo sapiens), sequence (Q9UM73 19-1620 limits assumed): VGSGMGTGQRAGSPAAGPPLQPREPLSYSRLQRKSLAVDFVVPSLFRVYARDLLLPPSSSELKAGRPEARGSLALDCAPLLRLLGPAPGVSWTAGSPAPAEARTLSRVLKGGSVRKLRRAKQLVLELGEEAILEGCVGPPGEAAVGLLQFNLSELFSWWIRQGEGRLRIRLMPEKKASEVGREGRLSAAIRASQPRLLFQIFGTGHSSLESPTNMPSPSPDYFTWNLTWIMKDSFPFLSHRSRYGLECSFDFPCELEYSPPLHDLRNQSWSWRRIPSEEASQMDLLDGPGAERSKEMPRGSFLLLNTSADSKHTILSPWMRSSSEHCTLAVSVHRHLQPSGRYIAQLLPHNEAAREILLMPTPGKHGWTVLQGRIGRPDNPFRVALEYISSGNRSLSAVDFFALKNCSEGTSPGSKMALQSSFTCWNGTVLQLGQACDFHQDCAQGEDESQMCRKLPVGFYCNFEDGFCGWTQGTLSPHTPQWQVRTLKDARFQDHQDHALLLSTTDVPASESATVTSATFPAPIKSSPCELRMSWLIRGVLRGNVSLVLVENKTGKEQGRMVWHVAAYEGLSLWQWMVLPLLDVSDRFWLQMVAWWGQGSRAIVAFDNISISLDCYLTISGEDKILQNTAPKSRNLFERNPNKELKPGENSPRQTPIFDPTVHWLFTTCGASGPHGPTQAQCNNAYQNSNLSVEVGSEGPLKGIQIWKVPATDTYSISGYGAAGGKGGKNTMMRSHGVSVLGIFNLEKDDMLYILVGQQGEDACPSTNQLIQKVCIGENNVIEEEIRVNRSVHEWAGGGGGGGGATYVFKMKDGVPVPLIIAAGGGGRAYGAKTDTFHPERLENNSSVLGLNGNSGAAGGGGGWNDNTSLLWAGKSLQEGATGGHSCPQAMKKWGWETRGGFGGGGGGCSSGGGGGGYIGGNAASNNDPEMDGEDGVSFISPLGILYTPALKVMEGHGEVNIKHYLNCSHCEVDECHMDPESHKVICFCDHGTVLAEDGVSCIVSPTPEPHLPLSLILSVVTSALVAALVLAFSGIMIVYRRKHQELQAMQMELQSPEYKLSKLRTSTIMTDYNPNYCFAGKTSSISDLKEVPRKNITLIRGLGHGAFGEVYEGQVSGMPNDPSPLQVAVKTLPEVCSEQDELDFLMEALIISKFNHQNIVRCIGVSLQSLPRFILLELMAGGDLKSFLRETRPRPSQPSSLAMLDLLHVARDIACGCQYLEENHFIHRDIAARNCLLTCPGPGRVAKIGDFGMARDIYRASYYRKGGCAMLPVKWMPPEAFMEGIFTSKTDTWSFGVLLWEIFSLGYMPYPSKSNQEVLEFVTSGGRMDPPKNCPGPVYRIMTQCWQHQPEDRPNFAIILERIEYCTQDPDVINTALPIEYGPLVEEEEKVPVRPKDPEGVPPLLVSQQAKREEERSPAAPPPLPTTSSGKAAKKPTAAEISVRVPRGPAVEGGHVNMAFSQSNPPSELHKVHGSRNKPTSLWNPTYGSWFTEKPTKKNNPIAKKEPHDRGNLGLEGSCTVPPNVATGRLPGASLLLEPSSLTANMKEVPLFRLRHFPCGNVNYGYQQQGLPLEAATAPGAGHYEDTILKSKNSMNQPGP
Mitogen-activated protein kinase kinase kinase 12 (DLK) (Homo sapiens), sequence (Q12852 whole entry, looked up, the tested form may be a part): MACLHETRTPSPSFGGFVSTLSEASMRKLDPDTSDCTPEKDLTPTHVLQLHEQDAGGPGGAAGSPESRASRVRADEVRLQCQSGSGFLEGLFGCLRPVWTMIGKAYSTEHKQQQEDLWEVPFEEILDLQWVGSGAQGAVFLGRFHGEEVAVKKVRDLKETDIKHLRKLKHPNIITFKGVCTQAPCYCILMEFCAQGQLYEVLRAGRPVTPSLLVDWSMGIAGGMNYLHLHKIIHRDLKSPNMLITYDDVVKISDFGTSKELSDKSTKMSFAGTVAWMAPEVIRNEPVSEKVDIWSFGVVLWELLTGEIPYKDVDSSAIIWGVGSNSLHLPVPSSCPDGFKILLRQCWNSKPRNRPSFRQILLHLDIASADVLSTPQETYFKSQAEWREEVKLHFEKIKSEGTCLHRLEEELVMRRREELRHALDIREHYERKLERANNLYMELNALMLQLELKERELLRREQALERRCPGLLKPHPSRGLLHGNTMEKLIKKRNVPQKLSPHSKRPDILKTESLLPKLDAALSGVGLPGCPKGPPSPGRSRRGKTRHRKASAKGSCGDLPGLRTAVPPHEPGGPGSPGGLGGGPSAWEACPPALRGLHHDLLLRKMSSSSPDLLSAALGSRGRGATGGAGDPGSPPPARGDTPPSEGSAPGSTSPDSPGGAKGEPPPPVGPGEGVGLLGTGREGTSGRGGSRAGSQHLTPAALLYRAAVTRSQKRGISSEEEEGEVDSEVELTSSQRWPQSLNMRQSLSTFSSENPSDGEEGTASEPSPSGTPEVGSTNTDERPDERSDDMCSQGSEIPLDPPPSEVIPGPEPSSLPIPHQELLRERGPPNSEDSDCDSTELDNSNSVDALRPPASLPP
Serine/threonine-protein kinase PRP4 homolog (Homo sapiens), sequence (Q13523 whole entry, the tested form may be a part): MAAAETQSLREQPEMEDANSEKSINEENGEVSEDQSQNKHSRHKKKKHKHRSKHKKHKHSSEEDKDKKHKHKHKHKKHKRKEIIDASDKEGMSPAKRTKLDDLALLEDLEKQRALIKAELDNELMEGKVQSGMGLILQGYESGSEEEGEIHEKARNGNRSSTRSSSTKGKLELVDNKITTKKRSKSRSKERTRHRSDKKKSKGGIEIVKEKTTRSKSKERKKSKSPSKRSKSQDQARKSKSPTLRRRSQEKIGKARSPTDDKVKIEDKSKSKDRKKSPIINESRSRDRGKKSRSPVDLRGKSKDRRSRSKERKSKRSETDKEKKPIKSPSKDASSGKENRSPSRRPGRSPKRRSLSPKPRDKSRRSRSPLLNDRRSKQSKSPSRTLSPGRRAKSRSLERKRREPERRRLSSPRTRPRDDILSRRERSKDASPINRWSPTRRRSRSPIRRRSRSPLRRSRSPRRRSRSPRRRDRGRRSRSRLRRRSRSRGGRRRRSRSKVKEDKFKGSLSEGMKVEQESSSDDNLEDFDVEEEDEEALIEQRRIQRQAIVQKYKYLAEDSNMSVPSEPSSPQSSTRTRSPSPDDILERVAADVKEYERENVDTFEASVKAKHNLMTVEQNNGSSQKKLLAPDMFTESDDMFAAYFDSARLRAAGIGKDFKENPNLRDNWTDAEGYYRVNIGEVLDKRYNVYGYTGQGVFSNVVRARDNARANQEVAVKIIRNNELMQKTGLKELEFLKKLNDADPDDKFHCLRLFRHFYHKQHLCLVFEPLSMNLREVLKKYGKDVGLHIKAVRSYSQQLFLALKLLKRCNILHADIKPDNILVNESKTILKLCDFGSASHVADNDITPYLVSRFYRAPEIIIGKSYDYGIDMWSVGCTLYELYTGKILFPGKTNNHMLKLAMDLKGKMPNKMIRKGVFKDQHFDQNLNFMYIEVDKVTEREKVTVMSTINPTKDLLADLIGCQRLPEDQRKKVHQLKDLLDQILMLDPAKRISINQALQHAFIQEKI
Ribosomal protein S6 kinase alpha-1 (Homo sapiens), sequence (Q15418 whole entry, the tested form may be a part): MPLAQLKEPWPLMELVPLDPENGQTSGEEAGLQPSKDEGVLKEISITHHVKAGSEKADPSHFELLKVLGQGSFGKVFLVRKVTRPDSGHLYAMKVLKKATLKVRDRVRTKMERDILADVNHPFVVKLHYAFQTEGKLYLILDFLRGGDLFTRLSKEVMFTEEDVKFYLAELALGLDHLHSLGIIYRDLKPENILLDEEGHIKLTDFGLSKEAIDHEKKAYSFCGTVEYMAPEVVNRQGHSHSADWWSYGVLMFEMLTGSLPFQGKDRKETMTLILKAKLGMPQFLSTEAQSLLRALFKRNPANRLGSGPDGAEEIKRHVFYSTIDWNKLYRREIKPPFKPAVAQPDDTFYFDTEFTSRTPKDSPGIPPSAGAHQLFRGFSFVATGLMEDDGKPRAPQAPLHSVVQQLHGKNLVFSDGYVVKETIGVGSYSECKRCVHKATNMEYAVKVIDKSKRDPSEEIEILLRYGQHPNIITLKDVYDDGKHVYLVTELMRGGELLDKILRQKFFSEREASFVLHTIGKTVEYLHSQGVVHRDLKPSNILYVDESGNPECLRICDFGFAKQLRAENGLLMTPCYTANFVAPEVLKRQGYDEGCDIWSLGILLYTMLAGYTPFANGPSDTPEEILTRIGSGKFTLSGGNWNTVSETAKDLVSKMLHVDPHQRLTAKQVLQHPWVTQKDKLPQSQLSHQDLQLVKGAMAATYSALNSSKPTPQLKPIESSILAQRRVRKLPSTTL

Take `C=CC(=O)Nc1ccccc1Nc1nc(Nc2ccc(N3CCN(C)CC3)cc2)ncc1C(=O)Nc1c(C)cccc1Cl`: the Activity in test [1] stood at 81%; in test [2], 0.15%; in test [3] it was 100%; in test [4], 100%; in [5], 100%; in test [6], 88%. Besides, the Activity in test [7] was determined as 97%; in test [8], 100%; in test [9], 65%; in test [10], 72%; in [11] it was 100%; in test [12] it was 100%. Besides, the Activity in test [13], in [14], in test [16], in test [17], in test [18] and in test [19] was 100% each time. Also, the Activity in test [20] and in test [21] was 100% throughout. Besides, the IC50 – broadly, the concentration that gives 50% inhibition – in test [15] was determined as 8.34 µM.
